Most compounds without a hit are left out; they make up all but 2.4% or so of the library.
SUMO1 PPI mod: SUMO1-SIM interaction modulation; SUMO1 binding to a labelled peptide, TR-FRET, 1 h; 0.33% of 360,000 active; inhibition, % at 20 µM; AID 602429; in the data active = inhibition above about 37%
Target sequence (P63165 whole entry, looked up): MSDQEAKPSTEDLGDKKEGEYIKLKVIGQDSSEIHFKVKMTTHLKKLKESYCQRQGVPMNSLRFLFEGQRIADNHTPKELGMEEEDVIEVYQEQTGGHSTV
Scp-1 inhibitor: Scp-1 (human) phosphatase inhibition. Recombinant Scp1, phosphopeptide, malachite green phosphate absorbance. AID 493091. Q9GZU7. 0.88% of 340,000 active. inhibition, % at 20 µM;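 active = inhibition above about 50% at 20 µM, limit read from the data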;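 note: plate controls were DMSO wells with enzyme for no effect and wells lacking enzyme for full effect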
Target sequence (Q9GZU7 76-261 limits assumed): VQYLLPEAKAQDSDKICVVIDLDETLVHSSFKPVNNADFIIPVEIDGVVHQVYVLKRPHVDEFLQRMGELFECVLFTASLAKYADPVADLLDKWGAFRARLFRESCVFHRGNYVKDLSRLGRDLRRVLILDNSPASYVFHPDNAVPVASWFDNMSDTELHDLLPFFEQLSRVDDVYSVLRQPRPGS
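Material: truncated SCP-1 phosphatase (76-261aa) / Buffer or medium: 50 mM Tris acetate pH 5.5, 0.005% Tween-20, 10 mM MgCl2 / Compound dosing: one concentration, 20 µM, with 1.0% DMSO / Incubation: 45 min room-temperature reaction, 5 min colour, 30 min stabiliser / Detection: colorimetric free-phosphate detection, absorbance 630 nm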
NadD inh: blocks S. aureus nicotinate mononucleotide adenylyltransferase; inhibition, % at 20 µM; 0.78% of 360,000 active; purified NadD enzyme, colorimetric absorbance read-out; in the data active = inhibition above about 26%
STEP inh: blocks human striatal-enriched tyrosine phosphatase. P54829. recombinant STEP, OMFP fluorogenic substrate, fluorescence. inhibition, % at 20 µM. 0.25% of 360,000 active. AID 588621;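 active = inhibition at 20 µM, scaled per plate between control wells, above about 37%, limit read from the data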;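 note: 0% = DMSO with enzyme and substrate and 100% = substrate only without enzyme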
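Test system: STEP tyrosine phosphatase / Reagent: OMFP at 25 µM / Doses: 20 µM, 1% DMSO / Read-out: percent inhibition scaled to no-enzyme and uninhibited-enzyme controls, plate-pattern corrected / Detection: FITC-channel fluorescence of OMFP product / Medium: Bis-Tris buffer pH 6.0, 2.5 mM DTT, 0.005% Tween 20 / Schedule: 20 min at room temperature, dark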
DNMT1 block: DNMT1 (human) enzyme inhibition; DNMT1 molecular beacon, Hinp1I cleavage, fluorescence; P26358; inhibition (reported as % activation of signal), % at 10 µM; 0.83% of 360,000 active; in the data active = inhibition above about 50%
LMPTP inh: LMPTP (human) inhibition; inhibition, % at 20 µM; AID 651560; 0.22% of 360,000 active; recombinant LMPTP-A, OMFP fluorogenic substrate, fluorescence intensity; P24666;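 active = compounds that cut the enzyme signal by at least half of the control window in the single-dose screen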;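 note: plate controls were DMSO wells with enzyme plus substrate for no effect and substrate without enzyme for full effect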
Target sequence (P24666 whole entry, looked up): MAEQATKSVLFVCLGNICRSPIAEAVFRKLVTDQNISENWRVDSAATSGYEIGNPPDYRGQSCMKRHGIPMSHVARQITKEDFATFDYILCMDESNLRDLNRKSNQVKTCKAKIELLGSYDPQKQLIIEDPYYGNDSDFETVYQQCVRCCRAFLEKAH
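material = LMPTP-A | quantity = 0.625 nM enzyme | reagent = OMFP substrate, 400 µM final | buffer or medium = Bis-Tris pH 6.0, DTT, detergent | detection = endpoint fluorescence intensity from OMFP dephosphorylation | dosing = single 20 µM dose | read-out basis = % inhibition relative to no-enzyme and uninhibited control wells | control set = no-enzyme and uninhibited controls | timing = 50 min at room temperature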
DNMT1 inh conf: DNMT1 inhibition confirmation, single concentration; shares compounds with DNMT1 block; DNMT1 molecular beacon HinP1I cleavage, fluorescence; inhibition, % at 10 µM; 8% of 2,300 active; AID 602385;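 active = average inhibition of at least 30% in the single-concentration confirmation test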
Beacon interf: counter-screen for DNMT1 inhibitors: spectral interference; activation (fluorescence interference), % at 10 µM; 1% of 2,300 active; DNMT1 molecular beacon spectral interference counterscreen, fluorescence 485/520; AID 602387; shares compounds with DNMT1 block;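 active = activation of at least 30% at 10 µM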;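 note: DNMT1 catalytic domain with a HinP1I cleavage step and a FAM/dabcyl DNA beacon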
* = called active by the depositor.

Results for Cc1cc(C)cc(NC(=O)C2CCCN2C(=O)Oc2ccccc2)c1 (stereo unspecified) ?
SUMO1 PPI mod: 1; Scp-1 inhibitor: -5; NadD inh: 0; STEP inh: -1; DNMT1 block: -4; LMPTP inh: 0

Results for COc1cccc2cc(C(=O)Nc3cc(Cl)ccc3N3CCOCC3)c(=O)oc12 ?
SUMO1 PPI mod: 2; Scp-1 inhibitor: -6; NadD inh: -2; STEP inh: 3; DNMT1 block: 55*; LMPTP inh: 1; DNMT1 inh conf: 3; Beacon interf: 5

What do the screens show for `Nc1nc2ccccc2[nH]1`?
SUMO1 PPI mod: 6; Scp-1 inhibitor: -7; NadD inh: -5; STEP inh: -4; DNMT1 block: -2; LMPTP inh: 1

How did C[C@@H]1CN(S(=O)C(C)(C)C)[C@H](CCO)/C1=C\c1ccccc1 (stereo partly specified) do in these assays?
SUMO1 PPI mod: -1; Scp-1 inhibitor: -8; NadD inh: 3; STEP inh: 1; DNMT1 block: 1; LMPTP inh: -1

How did Cc1ccc(/C=C/C(=O)O)cc1S(=O)(=O)Nc1ccc(C(=O)O)cc1 do in these assays?
SUMO1 PPI mod: 11; Scp-1 inhibitor: -1; NadD inh: -3; STEP inh: -1; DNMT1 block: 67*; LMPTP inh: -1; DNMT1 inh conf: 2; Beacon interf: 24

What do the screens show for `CCC(=O)N1N=C(c2ccc(Cl)cc2)CC1c1ccco1` (stereo unspecified)?
SUMO1 PPI mod: -3; Scp-1 inhibitor: -10; NadD inh: -2; STEP inh: 4; DNMT1 block: -1; LMPTP inh: -1

What do the screens show for `COc1ccc(NC(=O)c2cc(-c3ccco3)nc3ccccc23)cn1`?
SUMO1 PPI mod: -5; Scp-1 inhibitor: 67*; NadD inh: 16; STEP inh: 4; DNMT1 block: 49; LMPTP inh: 14; DNMT1 inh conf: 2; Beacon interf: 0

Results for CC(C)(C)NC(=O)Cc1ccc(S(=O)(=O)N2CCCC2)s1 ?
SUMO1 PPI mod: -1; Scp-1 inhibitor: 9; NadD inh: 1; STEP inh: 8; DNMT1 block: 72*; LMPTP inh: -2; DNMT1 inh conf: 3; Beacon interf: -1

Results for COc1ccc(NC(=O)C2Cc3c(-c4cccc(C(N)=O)c4)ccnc3O2)cc1 (stereo unspecified) ?
SUMO1 PPI mod: 3; NadD inh: 4; STEP inh: 1; DNMT1 block: 55*; LMPTP inh: -1; DNMT1 inh conf: 12; Beacon interf: 6

Results for Nc1cc2c3ccccc3ccc2c2ccccc12 ?
SUMO1 PPI mod: 22; Scp-1 inhibitor: 5; NadD inh: -3; STEP inh: 3; DNMT1 block: 91*; LMPTP inh: 16; DNMT1 inh conf: 4; Beacon interf: 9

What do the screens show for `C/C(=C\c1ccc(C(=O)O)cc1)c1ccc2c(c1)C(C)(C)CCC2(C)C`?
SUMO1 PPI mod: 11; Scp-1 inhibitor: -6; NadD inh: 21; STEP inh: -2; DNMT1 block: 52*; LMPTP inh: -1; DNMT1 inh conf: 21; Beacon interf: 0

How did Cc1[nH]n(C)c(=O)c1[N+](=O)[O-] do in these assays?
SUMO1 PPI mod: 1; Scp-1 inhibitor: 2; NadD inh: -5; STEP inh: -2; DNMT1 block: 56*; LMPTP inh: -1; DNMT1 inh conf: 2; Beacon interf: 3

What do the screens show for `CCC(C)Oc1ccc(/C=C/c2[nH]c(=O)[nH]c(=O)c2[N+](=O)[O-])cc1OC` (stereo unspecified)?
SUMO1 PPI mod: -1; Scp-1 inhibitor: -2; NadD inh: 5; STEP inh: -2; DNMT1 block: 3; LMPTP inh: -1

Results for C=CCn1c(CSc2ccccc2[N+](=O)[O-])n[nH]c1=S ?
SUMO1 PPI mod: 20; Scp-1 inhibitor: 17; NadD inh: 9; STEP inh: 6; DNMT1 block: 70*; LMPTP inh: 43; DNMT1 inh conf: 0; Beacon interf: -3

What do the screens show for `CC(=O)Nc1ccc(S(=O)(=O)Nc2cccc(NC(=O)c3ccco3)c2)cc1`?
SUMO1 PPI mod: 1; Scp-1 inhibitor: -4; NadD inh: 5; STEP inh: 4; DNMT1 block: 0; LMPTP inh: -1

Results for O=C(N/N=C/C(Cl)=C/c1ccc([N+](=O)[O-])cc1)C(=O)Nc1ccccc1C(=O)O ?
SUMO1 PPI mod: 1; Scp-1 inhibitor: 40; NadD inh: 25; STEP inh: 4; DNMT1 block: -13; LMPTP inh: 2

Results for COc1ccc(NC(C)=O)cc1S(=O)(=O)NC(Cc1ccccc1)C(=O)NCc1ccccc1C (stereo unspecified) ?
SUMO1 PPI mod: 23; Scp-1 inhibitor: -8; NadD inh: -6; STEP inh: 2; DNMT1 block: 0; LMPTP inh: -1

Results for COc1ccccc1NC(=S)N=Nc1c(O)[nH]c2ccc(Br)cc12 ?
SUMO1 PPI mod: 1; Scp-1 inhibitor: -2; NadD inh: 30*; STEP inh: -3; DNMT1 block: 89*; LMPTP inh: 3; DNMT1 inh conf: 3; Beacon interf: -3

Results for CCCCN(CCCC)C(=S)N/N=C/c1c(C)[nH]n(-c2ccccc2)c1=O ?
SUMO1 PPI mod: 1; Scp-1 inhibitor: -3; NadD inh: 16; STEP inh: 5; DNMT1 block: -23; LMPTP inh: 1

How did O=C(OCc1cc(=O)n2ccsc2n1)c1ccccc1NCCO do in these assays?
SUMO1 PPI mod: 11; Scp-1 inhibitor: 59*; NadD inh: 1; STEP inh: 5; DNMT1 block: 59*; LMPTP inh: 4; DNMT1 inh conf: 4; Beacon interf: 3

Results for COc1ccc(S(=O)(=O)/N=C2/NC(=O)/C(=C/c3ccco3)S2)cc1 ?
SUMO1 PPI mod: 25; Scp-1 inhibitor: 20; NadD inh: 8; STEP inh: 4; DNMT1 block: 64*; LMPTP inh: 1; DNMT1 inh conf: 0; Beacon interf: -1

What do the screens show for `CCOC(=O)c1cccc(NC(=O)CS(=O)(=O)Cc2nc(-c3cccc(OC)c3)oc2C)c1`?
SUMO1 PPI mod: 3; Scp-1 inhibitor: 12; NadD inh: 1; STEP inh: -1; DNMT1 block: -4; LMPTP inh: 0

Screening data from PubChem BioAssay.
